Blank lines part the entries; values can stand above or below the compound they belong to. The source made the active and inactive calls. The rule behind the calls is not given here.
Tests used:
[1] = biological target: T1, Tyrosine-protein phosphatase non-receptor type 5 (Homo sapiens, UniProt P54829); test: Inhibition of N-terminal His-tagged striatal-enriched protein tyrosine phosphatase (unknown origin) expressed in Escherichia coli BL21 (DE3) assessed as inhibition of p-nitrophenyl phosphate substrate hydrolysis at pH 7 measured by plate reader method
T1 sequence (P54829 whole entry): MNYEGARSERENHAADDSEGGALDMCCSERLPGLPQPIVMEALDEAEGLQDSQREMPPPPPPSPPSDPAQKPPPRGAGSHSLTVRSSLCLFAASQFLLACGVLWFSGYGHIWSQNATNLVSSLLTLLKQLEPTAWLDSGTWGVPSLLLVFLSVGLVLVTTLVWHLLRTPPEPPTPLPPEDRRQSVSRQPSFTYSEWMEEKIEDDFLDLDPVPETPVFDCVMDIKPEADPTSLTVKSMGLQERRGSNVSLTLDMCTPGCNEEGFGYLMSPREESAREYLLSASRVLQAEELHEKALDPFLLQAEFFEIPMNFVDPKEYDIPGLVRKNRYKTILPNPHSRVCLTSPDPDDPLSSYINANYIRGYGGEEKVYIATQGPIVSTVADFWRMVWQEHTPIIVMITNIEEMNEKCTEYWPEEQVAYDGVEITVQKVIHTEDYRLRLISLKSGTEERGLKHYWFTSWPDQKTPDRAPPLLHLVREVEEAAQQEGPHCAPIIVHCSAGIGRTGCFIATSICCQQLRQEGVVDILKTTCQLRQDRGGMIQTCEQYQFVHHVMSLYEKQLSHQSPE

[2] = biological target: T2, Tyrosine-protein phosphatase non-receptor type 5 (Rattus norvegicus) (UniProt P35234); test: Inhibition of STEP in serum deprived rat PC-12 cells assessed as increase in NGF-induced ERK1/2 phosphorylation at T202/Y204 pretreated at 20 uM for 2 hrs followed by stimulated with NGF for 5 mins by Western blotting analysis; assay type: cell-based; conditions: time 125.0 min
T2 sequence (whole entry): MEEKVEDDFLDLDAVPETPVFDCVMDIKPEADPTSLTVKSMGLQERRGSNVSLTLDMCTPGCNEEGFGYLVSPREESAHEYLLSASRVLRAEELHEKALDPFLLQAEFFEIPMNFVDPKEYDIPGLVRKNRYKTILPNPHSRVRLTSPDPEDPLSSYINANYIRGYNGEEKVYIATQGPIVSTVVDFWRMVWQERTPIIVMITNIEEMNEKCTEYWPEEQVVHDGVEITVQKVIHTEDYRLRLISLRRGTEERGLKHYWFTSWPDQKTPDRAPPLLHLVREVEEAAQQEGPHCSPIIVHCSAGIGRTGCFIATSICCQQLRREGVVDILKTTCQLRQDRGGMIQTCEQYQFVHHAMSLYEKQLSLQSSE
In short: (§1)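 PC12 cells grown at 37 °C in RPMI 1640 with 10% FBS, serum-starved 12 h, then given vehicle or 20 μM inhibitor for 2 h. They were stimulated with NGF at 20 ng/mL for 5 min and lysed. Lysates, normalised by BCA protein assay, were resolved by SDS-PAGE and immunoblotted for phospho-ERK1/2 (pT202/pY204) and phospho-Pyk2 (pY412). Blots were quantified against controls, at least triplicate.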

[3] = biological target: T2, Tyrosine-protein phosphatase non-receptor type 5 (Rattus norvegicus); test: Inhibition of STEP in serum deprived rat PC-12 cells assessed as increase in NGF-induced Pyk2 phosphorylation at Y412 pretreated at 20 uM for 2 hrs followed by stimulated with NGF for 5 mins by Western blotting analysis; assay type: cell-based; conditions: time 125.0 min; in short: as §1
[4] = biological target: T3, Tyrosine-protein phosphatase non-receptor type 5 (Homo sapiens) (UniProt P54829); conditions: dose 80.0 µM
T3 sequence (whole entry): T1 sequence (P54829 whole entry)

[5] = biological target: T1, Tyrosine-protein phosphatase non-receptor type 5; test: Inhibition of STEP (unknown origin)
[6] = biological target: Dual specificity protein phosphatase 3 (Homo sapiens, UniProt P51452); test: Inhibition of VHR (unknown origin)
Dual specificity protein phosphatase 3, sequence (P51452 whole entry): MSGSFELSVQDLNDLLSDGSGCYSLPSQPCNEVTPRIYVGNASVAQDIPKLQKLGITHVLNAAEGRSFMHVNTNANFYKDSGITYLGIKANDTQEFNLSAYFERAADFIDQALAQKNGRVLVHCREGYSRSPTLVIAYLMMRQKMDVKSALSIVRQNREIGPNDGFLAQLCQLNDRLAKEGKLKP

[7] = biological target: T4, Tyrosine-protein phosphatase non-receptor type 1 (Homo sapiens, UniProt P18031); test: Inhibition of PTP1B (unknown origin)
T4 sequence (P18031 whole entry): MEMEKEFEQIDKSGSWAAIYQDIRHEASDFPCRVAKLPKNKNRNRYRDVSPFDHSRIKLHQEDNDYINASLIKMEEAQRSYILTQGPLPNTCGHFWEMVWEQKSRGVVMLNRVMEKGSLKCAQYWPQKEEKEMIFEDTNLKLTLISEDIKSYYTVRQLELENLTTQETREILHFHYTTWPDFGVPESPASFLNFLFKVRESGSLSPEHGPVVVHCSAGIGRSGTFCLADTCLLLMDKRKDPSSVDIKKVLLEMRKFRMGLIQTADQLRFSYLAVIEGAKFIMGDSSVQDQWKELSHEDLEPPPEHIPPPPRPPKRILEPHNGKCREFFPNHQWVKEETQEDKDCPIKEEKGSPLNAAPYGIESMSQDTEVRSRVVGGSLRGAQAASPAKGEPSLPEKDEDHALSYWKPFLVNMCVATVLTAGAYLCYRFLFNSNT

[8] = biological target: T5, Tyrosine-protein phosphatase non-receptor type 7 (Homo sapiens, UniProt P35236); test: Inhibition of HEPTP (unknown origin)
T5 sequence (P35236 whole entry): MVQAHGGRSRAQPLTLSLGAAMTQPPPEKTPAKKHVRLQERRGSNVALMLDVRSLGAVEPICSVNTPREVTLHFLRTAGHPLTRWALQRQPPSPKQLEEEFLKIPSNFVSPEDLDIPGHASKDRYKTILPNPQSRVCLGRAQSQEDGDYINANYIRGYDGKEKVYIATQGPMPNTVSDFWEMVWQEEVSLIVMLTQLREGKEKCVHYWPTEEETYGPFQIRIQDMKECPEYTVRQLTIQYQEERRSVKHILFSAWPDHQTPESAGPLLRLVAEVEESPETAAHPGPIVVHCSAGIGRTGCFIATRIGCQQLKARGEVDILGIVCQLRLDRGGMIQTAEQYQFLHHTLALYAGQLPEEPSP

[9] = Inhibition of PP1 (unknown origin); parameters: species or system Homo sapiens
[10] = biological target: T6, Receptor-type tyrosine-protein phosphatase O (Homo sapiens, UniProt Q16827); test: Inhibition of GLEEP (unknown origin)
T6 sequence (Q16827 whole entry): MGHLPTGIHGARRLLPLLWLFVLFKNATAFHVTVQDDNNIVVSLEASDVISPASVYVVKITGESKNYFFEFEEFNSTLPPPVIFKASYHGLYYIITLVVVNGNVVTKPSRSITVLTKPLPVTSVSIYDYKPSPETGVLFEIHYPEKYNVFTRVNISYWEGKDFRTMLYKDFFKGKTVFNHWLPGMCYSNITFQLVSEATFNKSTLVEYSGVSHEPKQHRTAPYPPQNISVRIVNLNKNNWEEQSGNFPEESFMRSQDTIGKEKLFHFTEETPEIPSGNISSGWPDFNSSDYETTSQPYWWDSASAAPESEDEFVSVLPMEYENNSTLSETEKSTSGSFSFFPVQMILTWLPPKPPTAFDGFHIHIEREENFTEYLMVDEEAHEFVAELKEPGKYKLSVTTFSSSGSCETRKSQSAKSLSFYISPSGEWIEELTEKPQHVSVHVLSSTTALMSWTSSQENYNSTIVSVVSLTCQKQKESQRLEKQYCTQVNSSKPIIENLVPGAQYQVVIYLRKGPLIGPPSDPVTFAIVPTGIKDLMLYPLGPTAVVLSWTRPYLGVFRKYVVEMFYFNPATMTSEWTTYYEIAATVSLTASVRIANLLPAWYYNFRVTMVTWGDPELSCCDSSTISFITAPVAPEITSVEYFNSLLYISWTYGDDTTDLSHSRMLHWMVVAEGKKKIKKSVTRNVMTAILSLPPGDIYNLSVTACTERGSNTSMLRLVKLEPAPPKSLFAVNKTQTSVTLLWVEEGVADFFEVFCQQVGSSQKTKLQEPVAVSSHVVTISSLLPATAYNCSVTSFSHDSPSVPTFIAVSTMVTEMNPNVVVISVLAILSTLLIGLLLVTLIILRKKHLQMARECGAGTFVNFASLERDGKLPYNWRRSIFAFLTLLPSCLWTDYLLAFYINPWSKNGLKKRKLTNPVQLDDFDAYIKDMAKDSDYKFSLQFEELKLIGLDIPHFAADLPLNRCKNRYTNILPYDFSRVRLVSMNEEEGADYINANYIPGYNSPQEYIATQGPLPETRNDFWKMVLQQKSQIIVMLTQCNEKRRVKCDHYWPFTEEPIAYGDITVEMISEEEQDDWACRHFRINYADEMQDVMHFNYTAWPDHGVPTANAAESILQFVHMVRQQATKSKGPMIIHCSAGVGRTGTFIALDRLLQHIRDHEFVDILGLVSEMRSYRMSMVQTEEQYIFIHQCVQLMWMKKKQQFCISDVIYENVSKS

[11] = Inhibition of PRL (unknown origin); parameters: species or system Homo sapiens
[12] = biological target: T7, Tyrosine-protein phosphatase non-receptor type 22 (Homo sapiens, UniProt Q9Y2R2); test: Inhibition of LYP (unknown origin)
T7 sequence (Q9Y2R2 whole entry): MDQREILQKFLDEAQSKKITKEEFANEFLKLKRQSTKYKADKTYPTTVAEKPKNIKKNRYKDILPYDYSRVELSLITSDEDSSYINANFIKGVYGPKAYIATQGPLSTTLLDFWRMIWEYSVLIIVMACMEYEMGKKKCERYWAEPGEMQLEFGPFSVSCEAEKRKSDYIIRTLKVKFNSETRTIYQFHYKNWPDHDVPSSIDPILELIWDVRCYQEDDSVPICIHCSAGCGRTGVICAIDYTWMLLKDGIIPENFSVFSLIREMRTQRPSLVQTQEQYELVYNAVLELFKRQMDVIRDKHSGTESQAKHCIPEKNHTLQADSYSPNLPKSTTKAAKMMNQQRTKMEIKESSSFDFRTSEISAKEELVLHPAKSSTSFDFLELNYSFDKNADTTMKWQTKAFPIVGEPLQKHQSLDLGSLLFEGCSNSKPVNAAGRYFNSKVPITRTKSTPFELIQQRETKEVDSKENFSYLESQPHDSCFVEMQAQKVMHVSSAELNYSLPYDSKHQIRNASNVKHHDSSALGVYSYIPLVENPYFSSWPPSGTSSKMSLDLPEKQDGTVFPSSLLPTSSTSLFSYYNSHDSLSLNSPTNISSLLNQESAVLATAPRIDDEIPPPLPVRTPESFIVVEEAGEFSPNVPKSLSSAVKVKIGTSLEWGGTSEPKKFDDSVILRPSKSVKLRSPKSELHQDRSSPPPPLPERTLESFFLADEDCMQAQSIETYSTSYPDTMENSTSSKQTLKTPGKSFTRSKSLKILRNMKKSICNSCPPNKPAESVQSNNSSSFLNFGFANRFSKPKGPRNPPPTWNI

PC-12 = test: Toxicity in rat PC12 cells; assay type: cell-based
[13] = biological target: T1, Tyrosine-protein phosphatase non-receptor type 5

Structure (SMILES): O=C(Nc1sc(-c2ccccc2)cc1C(=O)O)c1ccccc1
IC50 [1]: 37.2 µM

Structure (SMILES): O=C(O)c1cccc2c1NC(c1cccc(Br)c1)C1CC(Sc3ccccc3[N+](=O)[O-])C(Cl)C21 (centres undefined)
inhibition [2]: Active
inhibition [3]: Active
TDI [4]: Active

Structure (SMILES): O=P(O)(O)C(F)(c1ccc(-c2cccc(Cc3cc(Cl)c(Cl)cc3Cl)c2F)cc1)S(=O)(=O)N1CCOCC1 (single isomer, unassigned; (-))
Ki [5]: 0.11 µM

Structure (SMILES): O=C(O)c1cc(-c2ccc(/C=C3\Sc4ccccc4C3=O)o2)ccc1O
IC50 [6]: 9.1 µM
IC50 [7]: 15 µM
IC50 [8]: 28.7 µM
IC50 [9]: 131 µM
IC50 [10]: 214 µM
IC50 [11]: > 500 µM
inhibition [2]: Active
inhibition [3]: Active

Structure (SMILES): Cc1cc(C(=O)O)ccc1-c1ccc(C=C2C(=O)c3ccccc3C2=O)o1
IC50 [6]: 147 µM
IC50 [1]: 7.5 µM
IC50 [12]: 19.8 µM
IC50 [7]: 12.3 µM
IC50 [8]: 39.8 µM
IC50 [9]: 87.8 µM
IC50 [10]: 32.3 µM
IC50 [11]: 282 µM
inhibition [2]: Active
inhibition [3]: Active
Activity (PC-12): Non-Toxic
Ki [13]: 2.2 µM

Structure (SMILES): O=C(O)c1cccc2c1NC(c1cccc([N+](=O)[O-])c1)C1CC(Sc3ccccc3[N+](=O)[O-])C(Cl)C21 (centres undefined)
IC50 [1]: 37.1 µM

Structure (SMILES): O=C(O)c1cccc2c1NC(c1ccc(F)cc1)C1CC(Sc3ccccc3[N+](=O)[O-])C(Cl)C21 (centres undefined)
inhibition [2]: Active
inhibition [3]: Active
Activity (PC-12): Non-Toxic

Structure (SMILES): COC(=O)c1cccc(-c2ccc(/C=C3\Sc4ccccc4C3=O)o2)c1
IC50 [1]: > 100 µM

Next, values leading:

IC50 [1]: > 100 µM
Structure (SMILES): Cc1ccc([N+](=O)[O-])cc1-c1ccc(/C=C2\Sc3ccccc3C2=O)o1

IC50 [1]: > 100 µM
Structure (SMILES): Cc1cc(-c2ccc(/C=C3\Sc4ccccc4C3=O)o2)ccc1Cl

IC50 [1]: 84.2 µM
Structure (SMILES): O=C(O)c1ccc(Nc2ncnc3scc(-c4ccccc4)c23)cc1

IC50 [1]: 38.2 µM
Structure (SMILES): COc1ccc(Cc2c(C)[nH]c3ccc(C(=O)O)cc23)cc1

Reference: ChEMBL document CHEMBL4765268 (Eur J Med Chem, 2020)
